Experimental findings from ChEMBL document CHEMBL1123282, “Antiinflammatory activity of substituted 6-hydroxypyrimido[2,1-f]purine-2,4,8(1H,3H,9H)-triones. Atypical nonsteroidal antiinflammatory agents” (J Med Chem, 1986) are described below.

“And” between values parts separate entries of the source, which are not always exact repeats. Identical values can stand only once.

The subject of assay [1] is Rattus norvegicus. The assay is described as follows: In vivo antiinflammatory activity against rats by RPAR(reverse passive Arthus reaction) synovitis method. In kind it is functional. Also on record: concentration or dose not given beside the values. The gist of the method:
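Lewis rats, oral drug or placebo 1 h before iv BSA (2.28 mg in saline), then intraarticular rabbit anti-BSA (0.54 mg) into one knee and saline into the other, under light anesthesia. Second oral dose at 3 h; the total of both doses is the calculated dose. About 17 h after induction, subpatellar tissue with synovium is excised and weighed. Response is antibody-minus-saline knee weight, tested by analysis of variance.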

In assay [2] the target is Cyclooxygenase (Rattus norvegicus) (UniProt P35355+Q63921). Kind of assay: In vitro inhibitory activity against Prostaglandin G/H synthase in rat neutrophils at a dose of 50 uM.
In assay [3] the test system is Rattus norvegicus. Kind of assay: Antiinflammatory activity on the development of collagen II arthritis in rats, measured based on animals positive for arthritis by the presence of paw edema. It is filed as functional. In outline: (§1)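 Rats immunised with bovine articular-cartilage type II collagen (dissolved in 0.01 M AcOH for 24 h at 4 °C, dialysed against saline) mixed in equal volume with incomplete Freund's adjuvant. Paws were examined weekly for 7 weeks. An animal counted as arthritic at Δ paw volume ≥8.0 (injected paw) or ≥4.0 (noninjected paw). Bone lesions were scored on lateral-projection foot radiographs. 16 rats/group.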

The test system of assay [4] is Rattus norvegicus. The assay is described as follows: Compound was tested in vivo for antiinflammatory activity against chronic adjuvant arthritic rat by therapeutic inhibition 2 degree paw after peroral administration of 30 mg/kg of dose. In kind it is functional. The settings on record: route oral.
Assay [5] deals with Rattus norvegicus. The assay is described as follows: Compound was tested for intestinal Ulcerogenic effect in rats at a dose of 30 mg/kg. It is filed as functional. In outline:
(§2)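 Normal fed rats were gavaged once daily for three consecutive days at 10–300 mg/kg and killed 24 h after the last dose. Intestines were examined for ulcers, recording incidence per group of 8 and a lesion score (±SE).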

Assay [6] concerns Rattus norvegicus. Kind of assay: Compound was tested in vivo for antiinflammatory activity against chronic adjuvant arthritic rat by therapeutic inhibition 1 degree paw after peroral administration of 30 mg/kg of dose. In kind it is functional. The settings on record: route oral.
The species named for assay [7] is Rattus norvegicus. The assay is described as follows: Antiinflammatory activity by immune response to collagen II antigen in rats antibody titer was determined by passive hemagglutinination. In kind it is functional. In outline:
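In rats with bovine type II collagen/incomplete Freund's adjuvant arthritis, the antibody response to collagen II was titred by passive hemagglutination. The delayed-type hypersensitivity component, ear thickness 24 h after intrapinna antigen, was read at day 21.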

The subject of assay [8] is Rattus norvegicus. The assay is described as follows: Antiinflammatory activity against collagen II arthritis in rats, activity % inhibition in noninjected paw edema. Set-up: concentration or dose not given beside the values. It is filed as functional. In outline: as §1
Assay [9] relates to Rattus norvegicus. Kind of assay: Compound was tested in vivo against chronic adjuvant arthritic rat by prophylactic inhibition 2 degree paw. Relative potency with respect to (8-Benzyl-5-hydroxy-1,3-dimethyl-6-propyl-1H,8H-1,3,4b,8,9-pentaaza-fluorene-2,4,7-trione). It is filed as functional.
The subject of assay [10] is Rattus norvegicus. The assay is described as follows: Compound was tested in vivo for antiinflammatory activity against chronic adjuvant arthritic rat by therapeutic inhibition 2 degree paw after peroral administration of 3.3 mg/kg of dose. In kind it is functional. Particulars: route oral.
Assay [11] has as its system Rattus norvegicus. The assay is described as follows: Tested in vivo for antiinflammatory activity against chronic adjuvant arthritic rat by prophylactic inhibition 1 degree paw after peroral administration of 9 mg/kg of dose. It is filed as functional. Particulars: route oral. In outline: (§3)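 Prophylactic regimen, rats. Adjuvant is heat-killed Mycobacterium tuberculosis ground to a fine powder in paraffin oil (6 mg/mL); 0.1 mL is injected into the left hind paw. Oral drug is given 1 h before adjuvant challenge, then for 21 consecutive days; controls receive methyl cellulose. Left (1°) and right (2°) hind paw volumes are measured by plethysmograph.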

The species entered for assay [12] is Rattus norvegicus. The assay is described as follows: Antiinflammatory activity on the development of collagen II arthritis in rats, measured based on animals positive for arthritis by the presence of bone lesions. In kind it is functional. The gist of the method:
as §1

In assay [13] the test system is Rattus norvegicus. The assay is described as follows: Compound was tested in vivo for antiinflammatory activity against chronic adjuvant arthritic rat by prophylactic inhibition 2 degree paw after peroral administration of 36 mg/kg of dose. The settings on record: po.
The test system of assay [14] is Rattus norvegicus. Kind of assay: Antiinflammatory activity against collagen II arthritis in rats, activity% inhibition in injected paw edema. It is filed as functional. Set-up: concentration or dose not given beside the values. The gist of the method:
as §1

Assay [15] concerns the target T1, Polyunsaturated fatty acid 5-lipoxygenase (Rattus norvegicus) (UniProt P12527).
T1 sequence (whole entry): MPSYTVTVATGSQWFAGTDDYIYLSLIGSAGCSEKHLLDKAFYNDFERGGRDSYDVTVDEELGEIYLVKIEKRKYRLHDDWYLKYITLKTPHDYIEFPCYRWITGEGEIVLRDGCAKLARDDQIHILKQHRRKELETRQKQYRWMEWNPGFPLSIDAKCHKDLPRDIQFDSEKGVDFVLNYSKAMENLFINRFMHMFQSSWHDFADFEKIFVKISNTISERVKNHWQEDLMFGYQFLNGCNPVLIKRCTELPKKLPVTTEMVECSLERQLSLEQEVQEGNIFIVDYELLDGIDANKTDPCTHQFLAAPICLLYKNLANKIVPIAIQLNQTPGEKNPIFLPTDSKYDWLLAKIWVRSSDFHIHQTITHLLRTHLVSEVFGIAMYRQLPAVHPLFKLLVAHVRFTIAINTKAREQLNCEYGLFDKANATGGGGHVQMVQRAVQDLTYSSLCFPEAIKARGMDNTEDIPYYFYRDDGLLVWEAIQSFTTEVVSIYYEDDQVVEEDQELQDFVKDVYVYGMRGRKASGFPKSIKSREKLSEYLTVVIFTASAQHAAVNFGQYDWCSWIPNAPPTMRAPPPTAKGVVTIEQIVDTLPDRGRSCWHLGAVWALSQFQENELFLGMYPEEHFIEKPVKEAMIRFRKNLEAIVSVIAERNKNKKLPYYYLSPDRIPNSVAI
Kind of assay: In vitro inhibitory activity against Lipoxygenase in rat neutrophils at a dose of 50 uM. The gist of the method: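 Neutrophils come from the 4 h pleural exudate of male Wistar-Lewis rats given iv BSA plus intrapleural rabbit anti-BSA IgG. Cells are washed, red cells lysed with NH4Cl, and resuspended at about 5×10^6 cells/0.1 mL in Tris pH 7.4 with NaCl and 1 mM CaCl2. Cells are preincubated with compound 4 min at room temperature.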

The test system of assay [16] is Rattus norvegicus. The assay is described as follows: Tested in vivo for antiinflammatory activity against chronic adjuvant arthritic rat by prophylactic inhibition 2 degree paw after peroral administration of 9 mg/kg of dose. In kind it is functional. Particulars: route oral. In outline:
as §3

In assay [17] the test system is Rattus norvegicus. Kind of assay: Compound was tested for intestinal Ulcerogenic effect in rats, activity expressed as ulcer incidence at a dose of 100 mg/kg. It is filed as functional. The gist of the method:
as §2

Assay [18] concerns Rattus norvegicus. The assay is described as follows: Compound was tested for intestinal Ulcerogenic effect in rats at a dose of 10 mg/kg. In kind it is functional. In outline: as §2
Assay [19] relates to Rattus norvegicus. Kind of assay: Compound was tested for gastric Ulcerogenic effect in rats, activity expressed as lesion length at a dose of 30 mg/kg.
The test system of assay [20] is Rattus norvegicus. The assay is described as follows: Compound was tested for intestinal Ulcerogenic effect in rats at a dose of 100 mg/kg. It is filed as functional. In outline: as §2
The subject of assay [21] is Rattus norvegicus. The assay is described as follows: Compound was tested for intestinal Ulcerogenic effect in rats, activity expressed as lesion score at a dose of 100 mg/kg. In kind it is functional. In outline:
as §2

Regarding `CC(C)=CCc1c(O)n(Cc2ccc(F)cc2)c2nc3c(c(=O)n(C)c(=O)n3C)n2c1=O`, the Inhibition in the assay on Rattus norvegicus [1] amounted to 29%; with Rattus norvegicus [8] it was 80.6%; in the assay on Rattus norvegicus [14], 53.9%. The inhibition was 93% in assay [2]; 21% and 22% in assay [15]. Also, the Positive in the assay with Rattus norvegicus [3] is reported as 21.4%; in the assay filed under Rattus norvegicus [12] it was 14.3%. The inhibition in vivo at 30 mg/kg in the assay on Rattus norvegicus [4] worked out at 87%; in the assay on Rattus norvegicus [6], 59%. For the same compound, the Ulcer incidence in the assay with Rattus norvegicus [5] was 0 number/group. This compound also yielded an Antibody titer in the assay filed under Rattus norvegicus [7] of 8.4. The Relative potency with Rattus norvegicus [9] amounted to 4.8. For the same compound, the inhibition in vivo at 3.3 mg/kg in the assay on Rattus norvegicus [10] was found to be 43%. Also, the inhibition in vivo at 9 mg/kg in the assay on Rattus norvegicus [11] is 22%; in the assay on Rattus norvegicus [16] it was 35%. Also, the inhibition in vivo at 36 mg/kg in the assay with Rattus norvegicus [13] was 69%.

For the compound `CC(C)=CCc1c(O)n(Cc2ccccc2)c2nc3c(c(=O)n(C)c(=O)n3C)n2c1=O`, the Inhibition in the assay with Rattus norvegicus [1] is recorded as 26%; in the assay on Rattus norvegicus [8] it was 10.1%. Besides, the Ulcer incidence with Rattus norvegicus [17] was 1 number/group; in the assay with Rattus norvegicus [18], 0 number/group; with Rattus norvegicus [5], 0 number/group; with Rattus norvegicus [20], 1 number/group. Moreover, the inhibition in assay [2] is 92%; in [15] it was 17% and 22%. For the same compound, the Positive in the assay on Rattus norvegicus [3] is 46.7%; in the assay filed under Rattus norvegicus [12], 40%. Further, the inhibition in vivo at 30 mg/kg in the assay on Rattus norvegicus [4] was determined as 83%; in the assay with Rattus norvegicus [6], 63%. Also, in the assay on Rattus norvegicus [19], the Length worked out at 0 mm rat-1. In addition, the Antibody titer in the assay listed under Rattus norvegicus [7] is 10.9. Besides, the Relative potency in the assay with Rattus norvegicus [9] was 3.1 and 4.3. Besides, in the assay with Rattus norvegicus [10], the inhibition in vivo at 3.3 mg/kg is 42%. In addition, the inhibition in vivo at 9 mg/kg was found to be 30% in the assay with Rattus norvegicus [11] and 76% with Rattus norvegicus [16]. In the assay with Rattus norvegicus [21], this compound gave a Lesion length of 0.1 mm rat-1.

Regarding `CCCc1c(O)n(Cc2ccc(F)cc2)c2nc3c(c(=O)n(C)c(=O)n3C)n2c1=O`, the results for the Inhibition with Rattus norvegicus [1], in the assay with Rattus norvegicus [8] and in the assay on Rattus norvegicus [14] were 53%, 54.9% and 38.2%, respectively. For the same compound, the Ulcer incidence in the assay with Rattus norvegicus [17], in the assay with Rattus norvegicus [18] and with Rattus norvegicus [20] was 0 number/group in each case. Moreover, the inhibition in assay [2] was 36%; in assay [15] it was 0% and 8%. Besides, the Positive is listed as 31.3% in the assay on Rattus norvegicus [3] and 18.8% in the assay listed under Rattus norvegicus [12]. In the assay with Rattus norvegicus [19], this compound yielded a Length of 0 mm rat-1. For the same compound, the Antibody titer in the assay filed under Rattus norvegicus [7] is recorded as 6.6. The Relative potency in the assay with Rattus norvegicus [9] stood at 1.2. Moreover, the inhibition in vivo at 9 mg/kg in the assay on Rattus norvegicus [11] worked out at 42%; with Rattus norvegicus [16], 49%. Moreover, the inhibition in vivo at 36 mg/kg with Rattus norvegicus [13] was 67%. The compound further had a Lesion length with Rattus norvegicus [21] of 0 mm rat-1.
